Results reported in ChEMBL document CHEMBL5230149, “Discovery of novel ketoxime ether derivatives with potent FXR agonistic activity, oral effectiveness and high liver/blood ratio” (Bioorg Med Chem, 2021).
Active and inactive are the calls of the source. The rule behind the calls is not given here.

Experiments:
[1] = target: T1, Bile acid receptor (Mus musculus) (UniProt Q60641); experiment: In vivo agonist activity at FXR in C57BL/6J mouse assessed as downregulation of CYP7A1 mRNA expression in liver at 30 mg/kg, po measured after 6 hrs by qRT-PCR analysis; format: functional, organism-based
T1 sequence (whole entry): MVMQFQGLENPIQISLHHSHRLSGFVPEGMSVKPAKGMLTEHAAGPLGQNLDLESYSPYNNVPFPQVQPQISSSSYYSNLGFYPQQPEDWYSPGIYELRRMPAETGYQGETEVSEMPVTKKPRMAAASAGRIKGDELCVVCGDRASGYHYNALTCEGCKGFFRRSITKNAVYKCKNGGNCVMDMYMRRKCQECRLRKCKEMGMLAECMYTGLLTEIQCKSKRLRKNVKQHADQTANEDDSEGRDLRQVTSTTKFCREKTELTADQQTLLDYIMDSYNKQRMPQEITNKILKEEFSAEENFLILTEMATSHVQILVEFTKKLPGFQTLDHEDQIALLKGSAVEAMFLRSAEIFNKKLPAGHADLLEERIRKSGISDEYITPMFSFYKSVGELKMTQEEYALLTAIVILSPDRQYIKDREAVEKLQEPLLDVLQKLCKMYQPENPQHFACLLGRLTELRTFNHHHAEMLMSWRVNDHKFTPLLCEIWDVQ
In short: (§1)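 Male C57BL/6J mice (7–8 weeks) fasted 3 h, then given a single oral dose; vehicle 0.25% CMC-Na (wt/vol). Killed 6 h post-dose; liver snap-frozen, stored at -80 °C. TRIzol RNA extraction, qRT-PCR, normalised to GAPDH by ΔΔCt. Values given as fold of vehicle group, mean ± SEM, n = 6.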

[2] = target: T1, Bile acid receptor (Mus musculus); experiment: In vivo agonist activity at FXR in C57BL/6J mouse assessed as downregulation of CYP8B1 mRNA expression in liver at 30 mg/kg, po measured after 6 hrs by qRT-PCR analysis; format: functional, organism-based; in short: as §1
[3] = target: T1, Bile acid receptor (Mus musculus); experiment: Agonist activity at FXR in C57BL/6J mouse hepatocytes assessed as upregulation of BSEP mRNA expression at 0.4 to 10 uM incubated for 24 hrs by qRT-PCR analysis; format: cell-based; settings: Hepatocyte, filed as agonist, dose 0.4-10 µM
In short: (§2)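 Hepatocytes isolated from overnight-fasted male C57BL/6J mice (8–12 weeks), allowed 4 h to adhere, then given vehicle (0.5% DMSO) or compound at 0.4, 2 and 10 μM for 24 h. TRIzol RNA extraction, then qRT-PCR with GAPDH normalization by ΔΔCt. Values are expressed as fold over vehicle (mean ± S.E.M, n = 3).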

[4] = target: T1, Bile acid receptor (Mus musculus); experiment: Agonist activity at FXR in C57BL/6J mouse hepatocytes assessed as upregulation of SHP mRNA expression incubated for 24 hrs by qRT-PCR analysis; format: cell-based; settings: Hepatocyte, filed as agonist, dose 0.4-10 µM; in short: as §2
Bile acid receptor = target: T2, Bile acid receptor (Homo sapiens, UniProt Q96RI1); experiment: Agonist activity at human FXR expressed in human Huh-7 cells co-transfected with FXRE-Luc reporter plasmid assessed as receptor transactivation incubated for 16 hrs by luciferase reporter gene assay; format: cell-based
T2 sequence (Q96RI1 whole entry): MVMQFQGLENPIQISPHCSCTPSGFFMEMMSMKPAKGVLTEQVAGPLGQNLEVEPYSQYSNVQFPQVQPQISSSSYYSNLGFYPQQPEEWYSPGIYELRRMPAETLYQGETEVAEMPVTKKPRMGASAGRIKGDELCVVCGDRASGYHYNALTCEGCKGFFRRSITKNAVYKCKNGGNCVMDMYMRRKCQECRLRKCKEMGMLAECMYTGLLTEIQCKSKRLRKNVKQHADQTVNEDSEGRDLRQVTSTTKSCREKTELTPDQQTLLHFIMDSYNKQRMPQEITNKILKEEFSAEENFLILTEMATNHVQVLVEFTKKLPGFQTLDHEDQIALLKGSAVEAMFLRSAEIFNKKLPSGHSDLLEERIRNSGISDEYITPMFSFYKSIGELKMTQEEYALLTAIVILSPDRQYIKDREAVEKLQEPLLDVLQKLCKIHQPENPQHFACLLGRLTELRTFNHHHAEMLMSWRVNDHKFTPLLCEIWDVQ

[5] = target: T3, G-protein coupled bile acid receptor 1 (Homo sapiens, UniProt Q8TDU6); experiment: Agonist activity at human TGR5 expressed in HEK293 cells co-transfected with CRE-Luc reporter plasmid assessed as receptor transactivation incubated for 5.5 hrs by luciferase reporter gene assay; format: cell-based
T3 sequence (Q8TDU6 whole entry): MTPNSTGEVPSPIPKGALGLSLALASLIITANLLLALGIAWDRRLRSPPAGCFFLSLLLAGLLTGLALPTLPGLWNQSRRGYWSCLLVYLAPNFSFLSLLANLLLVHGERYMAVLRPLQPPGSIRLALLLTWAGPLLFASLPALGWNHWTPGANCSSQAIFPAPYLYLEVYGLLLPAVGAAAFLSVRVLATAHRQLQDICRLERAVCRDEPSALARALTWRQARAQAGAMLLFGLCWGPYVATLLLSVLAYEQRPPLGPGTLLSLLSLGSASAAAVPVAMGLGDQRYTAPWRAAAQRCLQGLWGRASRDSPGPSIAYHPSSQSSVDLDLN

[6] = Drug uptake in ICR mouse liver at 15 mg/kg, po measured after 1.5 hrs by LC-MS/MS analysis; format: ADME, organism-based; settings: read-out: Drug uptake
In short: (§3)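 Overnight-fasted male ICR mice (n = 3 per time point) received single oral 15 mg/kg and were refed 2 h later. Blood and liver were taken at 1.5, 4 and 8 h. Serum (10 µL) was precipitated with 100 µL methanol/acetonitrile (1:1). Liver was homogenized in ten times its weight of the same solvent. Supernatants were diluted 1:1 in ACN/H₂O and analyzed by LC-MS/MS. The ratio is liver conc (ng/g) over plasma conc (ng/mL).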

[7] = Plasma concentration in ICR mouse at 15 mg/kg, po measured after 1.5 hrs by LC-MS/MS analysis; format: ADME, organism-based; in short: as §3
[8] = target: T4, TGR5 (G-protein coupled bile acid receptor 1) (Homo sapiens, UniProt Q8TDU6); experiment: Agonist activity at human TGR5 expressed in HEK293 cells co-transfected with CRE-Luc reporter plasmid assessed as receptor transactivation incubated for 5.5 hrs by luciferase reporter gene assay relative to OCA; format: cell-based; settings: read-out: Efficacy
T4 sequence (Q8TDU6 whole entry): T3 sequence (Q8TDU6 whole entry)

[9] = Drug uptake in ICR mouse liver at 15 mg/kg, po measured after 4 hrs by LC-MS/MS analysis; format: ADME, organism-based; settings: read-out: Drug uptake; in short: as §3
[10] = target: T1, Bile acid receptor (Mus musculus); experiment: In vivo agonist activity at FXR in C57BL/6J mouse assessed as downregulation of CYP8B1 mRNA expression in liver at 10 mg/kg, po measured after 6 hrs by qRT-PCR analysis; format: functional, organism-based
In short: (§4)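 Male C57BL/6J mice (7–8 weeks) were fasted 3 h, then dosed orally once in 0.25% CMC-Na (wt/vol) vehicle. Sacrificed 6 h post-dose; liver snap-frozen at -80 °C. TRIzol RNA extraction and qRT-PCR with GAPDH normalization (ΔΔCt). Results are fold over vehicle group (mean ± S.E.M, n = 6).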

[11] = Plasma concentration in ICR mouse at 15 mg/kg, po measured after 4 hrs by LC-MS/MS analysis; format: ADME, organism-based; in short: as §3
[12] = Plasma concentration in ICR mouse at 15 mg/kg, po measured after 8 hrs by LC-MS/MS analysis; format: ADME, organism-based; in short: as §3
[13] = Drug uptake in ICR mouse liver at 15 mg/kg, po measured after 8 hrs by LC-MS/MS analysis; format: ADME, organism-based; settings: read-out: Drug uptake; in short: as §3
[14] = target: T1, Bile acid receptor (Mus musculus); experiment: In vivo agonist activity at FXR in C57BL/6J mouse assessed as downregulation of CYP7A1 mRNA expression in liver at 10 mg/kg, po measured after 6 hrs by qRT-PCR analysis; format: functional, organism-based; in short: as §4

CC[C@H]1[C@@H](O)[C@@H]2[C@H](CC[C@]3(C)[C@@H]([C@H](C)CCC(=O)O)CC[C@@H]23)[C@@]2(C)CC[C@@H](O)C[C@@H]12
Activity [1]: Active
Activity [2]: Active
Activity [3]: Active
Activity [4]: Dose-Dependent Effect

C/C(=N\OCc1ccc(C(=O)O)o1)c1ccc(OCc2c(-c3c(Cl)cccc3Cl)noc2C2CC2)cc1Cl
EC50 (Bile acid receptor): 49.7 nM

C/C(=N\OCc1cncc(C(=O)O)c1)c1ccc(OCc2c(-c3ccccc3OC(F)(F)F)noc2C2CC2)c(C)c1
EC50 (Bile acid receptor): 1830 nM

C/C(=N\OCc1cc(C(=O)O)ccc1C#N)c1ccc(OCc2c(-c3ccccc3OC(F)(F)F)noc2C2CC2)c(C)c1
EC50 (Bile acid receptor): 440 nM

C/C(=N\OCc1cc(C(=O)O)ccc1C#N)c1ccc(OCc2c(-c3ccccc3OC(F)(F)F)noc2C2CC2)cc1Cl
EC50 [5]: > 100000 nM
concentration at 1.5 h [6]: 4340 ng/g
concentration at 1.5 h [7]: 56.7 ng/mL
Emax at 5.5 h [8]: 0.6%
concentration at 4 h [9]: 3580 ng/g
Activity [3]: Active
Activity [10]: Active
concentration at 4 h [11]: 45.2 ng/mL
Activity [4]: Dose-Dependent Effect
concentration at 8 h [12]: 8.4 ng/mL
concentration at 8 h [13]: 941 ng/g
Activity [14]: Active

C/C(=N\OCc1cc(C)cc(C(=O)O)c1)c1ccc(OCc2c(-c3ccccc3OC(F)(F)F)noc2C2CC2)cc1Cl
EC50 (Bile acid receptor): 158 nM

C/C(=N\OCc1cc(C)cc(C(=O)O)c1)c1ccc(OCc2c(-c3ccccc3OC(F)(F)F)noc2C2CC2)c(F)c1
EC50 (Bile acid receptor): 1340 nM

C/C(=N\OCc1ccccc1C(=O)O)c1ccc(OCc2c(-c3c(Cl)cccc3Cl)noc2C2CC2)cc1Cl
EC50 (Bile acid receptor): 75.4 nM

C/C(=N\OCc1cncc(C(=O)O)c1)c1ccc(OCc2c(-c3ccccc3OC(F)(F)F)noc2C2CC2)cc1Cl
EC50 (Bile acid receptor): 54.8 nM

C/C(=N\OCc1cccc(C(=O)O)c1)c1ccc(OCc2c(-c3c(Cl)cccc3Cl)noc2C2CC2)cc1Cl
EC50 (Bile acid receptor): 47.4 nM

C/C(=N\OCc1cc(C)cc(C(=O)O)c1)c1ccc(OCc2c(-c3ccccc3OC(F)(F)F)noc2C2CC2)c(C)c1
EC50 (Bile acid receptor): 523 nM
